Measured values from different studies.
Each line is one published result; the experiments were not run side by side.
Target: Beta-adrenergic receptor kinase 1 (GRK2, Homo sapiens, UniProt P25098)
Sequence (P25098 1-689, as in one of the studies): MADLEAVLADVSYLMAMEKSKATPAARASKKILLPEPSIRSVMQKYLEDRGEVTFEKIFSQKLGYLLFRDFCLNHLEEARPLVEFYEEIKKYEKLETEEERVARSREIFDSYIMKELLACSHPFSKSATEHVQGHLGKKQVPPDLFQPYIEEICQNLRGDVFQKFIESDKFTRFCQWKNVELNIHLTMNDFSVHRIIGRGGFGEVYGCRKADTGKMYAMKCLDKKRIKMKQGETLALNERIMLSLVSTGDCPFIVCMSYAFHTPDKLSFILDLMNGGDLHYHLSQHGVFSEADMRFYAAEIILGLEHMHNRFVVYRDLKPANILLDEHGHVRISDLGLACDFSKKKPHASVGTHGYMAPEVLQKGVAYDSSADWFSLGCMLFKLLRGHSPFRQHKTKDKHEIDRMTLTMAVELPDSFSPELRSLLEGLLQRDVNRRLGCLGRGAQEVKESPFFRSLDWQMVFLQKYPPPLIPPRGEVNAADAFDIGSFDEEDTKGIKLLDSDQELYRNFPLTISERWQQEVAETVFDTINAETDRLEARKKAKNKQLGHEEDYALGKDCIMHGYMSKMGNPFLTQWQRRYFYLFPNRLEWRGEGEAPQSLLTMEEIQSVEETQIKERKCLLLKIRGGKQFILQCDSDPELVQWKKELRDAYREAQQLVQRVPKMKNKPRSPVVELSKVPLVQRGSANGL

SMILES | assay | conditions | endpoint | result
O=C(O)[C@H]1[C@H](Cn2nnc3ccccc3c2=O)CC[C@@H]1C(=O)c1ccc(OCCC2CCOCC2)cc1 | cell-free assay, competition with immobilised ligand | 1 µM | remaining binding | 61%
Cc1sc(C(=O)NC2COC2)cc1-n1cc(NC(=O)Nc2c(F)cccc2Cl)cn1 | enzyme activity, inhibitor | 10 µM | remaining activity | 106%
O=C(NC[C@@H]1[C@H]2CN(C(=O)OCc3cc(C(F)(F)F)cc(C(F)(F)F)c3)C[C@@H]12)c1ccc2[nH]nnc2c1 | cell-free assay, competition with immobilised ligand | 1 µM | remaining binding | 71%
CCCS(=O)(=O)Nc1ccc(F)c(C(=O)c2c[nH]c3ncc(-c4ccc(Cl)cc4)cc23)c1F | enzyme activity, inhibitor | 1 µM | inhibition | < 20%
CN1CC(Oc2cnc(C#N)cc2-c2ccn3nc(NC(=O)C4CC4)cc3c2)C1 | enzyme activity, inhibitor | 1 µM | inhibition | 5%
Cc1ccc(C(=O)Nc2ccc(CN3CCN(C)CC3)c(C(F)(F)F)c2)cc1C#Cc1cnc2cccnn12 | enzyme activity, inhibitor | 23.5 nM | remaining activity | 77%
COc1cccc2c(NCc3ccccc3)nc(-n3c(N)nc4ccccc43)nc12 | target engagement in cells, inhibitor, chemoproteomics | 20 mM | inhibition | -14.5%
Cc1cc(NC(=O)c2cccc3cc(-c4cccc5[nH]nc(N)c45)ccc23)ccc1F | enzyme activity, inhibitor | 0.1 µM | activity vs control | 73%
CN(C(=O)c1ccccc1)c1cc(N(C)c2ccc3c(c2)CCc2ccc(C(=O)NCCN4CCOCC4)cc2C3=O)ccc1F | cell-free assay, competition with immobilised ligand | 1 µM | remaining binding | 100%
COc1cc2ncnc(Nc3ccc(Oc4ccccc4)cc3C)c2cc1OC | enzyme activity, inhibitor | 1 µM | inhibition | -1%
CC1CCCN1c1nccc(-c2cnn3ncccc23)n1 (stereo not shown) | binding, competition with immobilised ligand | 1 µM | remaining binding | 69%
O=C1Nc2ccc(Cl)cc2C1=Cc1cc(Cl)c(O)c(Cl)c1 | cell-free assay | 0.5 µM | remaining signal | 93.4%
CCCCNc1ncc2c(-c3ccc(F)cc3)nn(C[C@H]3CC[C@H](N)CC3)c2n1 | target engagement in cells, inhibitor, chemoproteomics | 20 mM | inhibition | -6.2%
CC(C)(C)c1nc(-c2cccc(NS(=O)(=O)c3c(F)cccc3F)c2F)c(-c2ccnc(N)n2)s1 | enzyme activity, inhibitor, radiometric | 1 µM | remaining activity | 95%
C[C@H](NC(=O)c1cnc2n1[C@](C)(Cc1ccc(C#N)cc1)C(=O)N2c1cc(Cl)c(F)c(Cl)c1)C(=O)NC1(c2ccccn2)CC1 | cell-free assay, competition with immobilised ligand | 1 µM | remaining binding | 100%
CC(C)(O)[C@H]1CC[C@H](Nc2ccc3ncc(-c4cccc(C(F)(F)F)c4)n3n2)CC1 | enzyme activity, inhibitor | 1 µM | remaining activity | 116%
